Screening data: PubChem BioAssay, Johns Hopkins Ion Channel Center
RGS4 act: RGS4 potentiators or activators, primary screen, cell-based, HEK293 M3R inducible RGS4, calcium flux; 310,000 compounds, 0.92% hits; B-score at 10 µM; carbachol calcium flux Fluo4; active compounds read low;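 active = B-score of the integrated calcium signal more than 4 SD below the library mean, with starting fluorescence not abnormally high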;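 also: negative B-score means reduced calcium response which marks RGS4 activation or potentiation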
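Also added: carbachol at ECmax as muscarinic agonist stimulus; Assay system: HEK293 cells with stable M3R and inducible RGS4; Timing: overnight RGS4 induction, 30 min dye load 37 °C, 20 min compound RT; Measured by: Fluo4-AM (2 µM) calcium-flux fluorescence, kinetic read.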
MrgX1 antag: antagonists of human MrgX1 receptor, primary screen, HEK293 cells, Fluo-4 calcium flux | Mas-related G-protein coupled receptor member X1 (Homo sapiens), Q96LB2 | BAM8-22 antagonism; active compounds read low | B-score at 10 µM | 310,000 compounds, 1.3% hits | AID 588676, 2011;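 active = calcium-response B-score plate-corrected more than 3 library SD below zero, starting fluorescence within 5 deviations, no agonist response on first addition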;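 also: peak minus trough fluorescence over baseline after final BAM8-22 challenge near maximal dose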
Target sequence (Q96LB2 whole entry, looked up): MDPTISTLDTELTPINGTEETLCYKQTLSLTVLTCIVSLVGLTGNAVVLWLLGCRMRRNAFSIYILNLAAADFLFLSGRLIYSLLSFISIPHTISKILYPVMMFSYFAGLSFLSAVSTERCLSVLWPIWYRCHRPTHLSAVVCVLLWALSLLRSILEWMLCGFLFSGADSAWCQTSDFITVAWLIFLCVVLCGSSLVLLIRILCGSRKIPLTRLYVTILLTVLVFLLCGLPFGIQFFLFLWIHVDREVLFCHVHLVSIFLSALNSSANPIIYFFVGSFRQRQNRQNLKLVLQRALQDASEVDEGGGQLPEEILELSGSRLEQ
MrgX1 PAM: positive allosteric modulators of MrgX1, primary screen, HEK293 cells, Fluo-4 calcium flux; B-score at 10 µM; FDSS; active compounds read high; AID 588675, 2011; 310,000 compounds, 0.63% hits; Mas-related G-protein coupled receptor member X1 (Homo sapiens), Q96LB2;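 active = plate-corrected calcium response at least 3 library SD above typical, normal starting fluorescence, not activating the receptor alone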;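 also: compound read alongside a low EC10 to EC30 dose of BAM8-22 agonist; peak minus trough fluorescence over baseline measured at the second addition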
RGS4 block: RGS4 inhibitors, primary screen, cell-based, HEK293 M3R inducible RGS4, calcium flux; Regulator of G-protein signaling 4 (Homo sapiens), P49798; AID 463165, 2010; Fluo-4 calcium flux; active compounds read high; triggered by carbachol at its EC20; B-score at 10 µM; 310,000 compounds, 0.45% hits;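 active = B-score, a plate-corrected calcium signal, over three deviations above library mean, with baseline fluorescence within five deviations of library mean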;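 also: RGS4 expression induced by doxycycline in cells with stable M3 receptor; B-score is computed from the integrated fluorescence ratio over baseline after carbachol; higher B-score means a larger calcium signal and so more RGS4 inhibition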
Target sequence (P49798 whole entry, looked up): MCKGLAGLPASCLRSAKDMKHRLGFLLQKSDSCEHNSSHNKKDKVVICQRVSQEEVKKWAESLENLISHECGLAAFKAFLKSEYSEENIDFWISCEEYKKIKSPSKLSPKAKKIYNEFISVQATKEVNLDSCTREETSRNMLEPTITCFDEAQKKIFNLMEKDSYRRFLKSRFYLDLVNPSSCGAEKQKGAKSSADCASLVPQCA
MrgX1 ag: agonists of human MrgX1 receptor, primary screen, HEK293 cells, Fluo-4 calcium flux | Mas-related G-protein coupled receptor member X1 (Homo sapiens), Q96LB2 | Fluo-4 calcium fluorescence, agonist mode; active compounds read high | B-score at 10 µM | 310,000 compounds, 0.44% hits;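 active = calcium response B-score plate-corrected fluorescence ratio at least 3 library SD, with starting fluorescence B-score inside 5 SD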
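Assay system: stable human MrgX1 HEK293 cell line. Quantity: 15,000 cells per well. Schedule: cells plated overnight, dye loaded 0.5 h 37 °C, 0.5 h room temperature. Detection: Fluo-4 NW calcium-flux fluorescence, kinetic read. Read-out basis: peak-minus-minimum fluorescence over baseline, converted to B scores. Control set: positive and negative control wells on each plate.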
RGS4 activ val: reduced carbachol calcium response, RGS4-induced M3R cells, confirmation, RGS4 activator project, cell-based, HEK293 M3R/RGS4 inducible, calcium flux, duplicate; inhibition, % at 10 µM; 1,100 compounds, 89% hits; carbachol calcium flux Fluo4; AID 602282, 2012; shares compounds with RGS4 act;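 active = inhibition above 3 SD of the buffer control wells, cut at about 41% in these data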;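 also: signal is the integrated peak-minus-minimum Fluo4 fluorescence over baseline ratio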
RGS4 act ctr: activity in cells without induced RGS4 expression. HEK293 M3R non-induced RGS4, Fluo4 calcium flux; after carbachol challenge at its EC90. shares compounds with RGS4 act. inhibition, % at 10 µM. 1,100 compounds, 82% hits;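 active = inhibition exceeding 3 SD of buffer-only control wells, cut at about 26% in these data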;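 also: percent drop in integrated peak-minus-baseline over baseline Fluo4 ratio after carbachol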
Of the large screens only hits and unclear results are named; the others gave an inactive call (follow-up assays come after a bar, where shown). Shown are actives, neighbours in structure and some others; about 3.5% of the full set was active somewhere.

CC(C)C(O)(CC#CCN1CCCC1)c1ccccc1 (stereo unspecified)	RGS4 act -9.2 | RGS4 activ val 92 | RGS4 act ctr 44
CCN(CC#CCC(O)(c1ccccc1)C1CCCC1)C(C)C (stereo unspecified)	RGS4 act -7.4
CCN(CC)S(=O)(=O)c1cc(C(=O)Nc2cccnc2Cl)ccc1Cl	none
CC1(C)CC(=O)C=C(NCc2cccc(C(F)(F)F)c2)C1	RGS4 act -8.7 | RGS4 activ val inactive | RGS4 act ctr inactive
CN(C)CC/C=C1\c2ccccc2COc2ccccc21	RGS4 act -8 | RGS4 activ val 94 | RGS4 act ctr 93
CCOC(=O)C1=C(C)N=C2SC(C)C(=O)N2C1c1cccc(F)c1 (stereo unspecified)	RGS4 act -8.1 | RGS4 activ val inactive | RGS4 act ctr inactive
N=c1c2c(-c3ccccc3)c(-c3ccccc3)oc2ncn1CCN1CCOCC1	RGS4 act -9 | RGS4 activ val 58 | RGS4 act ctr 84
CCOC(=O)C(C(C)=O)c1c(Br)c(O)c(O)c2c(C(=O)c3ccc(C)cc3)coc12 (stereo unspecified)	RGS4 act -9.2 | RGS4 activ val 42 | RGS4 act ctr 39
CC(NS(=O)(=O)c1ccc(Cl)cc1)C(=O)N1CCOCC1 (stereo unspecified)	none
O=C1/C(=C/c2ccco2)CCC1C1CCCC1 (stereo unspecified)	none
CCCCCc1ccc(OCCCC[n+]2ccc(C)cc2)c(CCCCC)c1	none
O=C(COC(=O)Cc1c(F)cccc1Cl)NC(=O)c1ccccc1	none
CCC[C@@H](NS(=O)(=O)c1ccc(C)cc1)C(=O)Oc1ccc2c3c(c(=O)oc2c1)CCC3	RGS4 act -7.56 | RGS4 activ val 92.0 | RGS4 act ctr 71.3
CN(C)c1ccc(NC(=O)C[n+]2ccccc2)cc1	none
Cc1cc(C)c(C#N)c(SCC(O)COc2ccc(Br)cc2)n1 (stereo unspecified)	RGS4 act -13 | RGS4 activ val 94 | RGS4 act ctr 94
O=C(Oc1ccc(OC(=O)N2CCCCC2)cc1)c1ccccc1	RGS4 act -10 | RGS4 activ val 62 | RGS4 act ctr 84
O=C1C2CSCN2C(=O)CN1CCCN1CCN(C(c2ccccc2)c2ccccc2)CC1 (stereo unspecified)	RGS4 act -8 | RGS4 activ val 84 | RGS4 act ctr 34
O=C(CNC(=S)NC(=O)c1ccccc1)c1ccccc1	none
CCCCNc1nc(=S)n(-c2ccccc2)c(C)c1C(C)=O	none
O=C(O)c1ccc(N2CC3CC(C2)c2cccc(=O)n2C3)c(NC(=S)Nc2ccc(Br)cc2)c1 (stereo unspecified)	none
CC(C)CNCC(=O)N1c2ccccc2Sc2ccccc21	RGS4 act -7.96 | RGS4 activ val 86.5 | RGS4 act ctr 49.8
C=CCc1cc2c(oc(=O)c3ccccc32)c(C)c1O	RGS4 act -8.98 | RGS4 activ val 49.0 | RGS4 act ctr 83.8
CCOC(=O)C1(CC2CCCCO2)CCN(C(=O)Nc2ccc(C)c(C)c2)CC1 (stereo unspecified)	none
O=C(Nc1ccc(Cl)c(Cl)c1)Nc1nnc(CC2=CCCCC2)s1	none
CCNS(=O)(=O)c1ccc(CCC(=O)NCCC2=CCCCC2)cc1	none
CCOC(=O)C1=C(O)c2ccccc2C(=O)/C1=C\c1ccc(C)cc1	MrgX1 ag 28 (no result: RGS4 act, RGS4 block)
Cc1ccc(C)c(N2CCN(c3nc4ccccc4c(=O)n3Cc3ccccc3)CC2)c1	none
CC(C)CCN1C(Nc2ccccc2)=NC[C@@H]1CC(C)C	none
